23 compounds from ChEMBL document CHEMBL1687739 (Antimicrob Agents Chemother, 2009) can be followed below.

In data set [1] the test system is Plasmodium falciparum. Nature of the data set: Antiplasmodial activity against erythrocytic stage of chloroquine - and pyrimethamine-resistant Plasmodium falciparum K1 assessed as [3H]hypoxanthine incorporation after 48 hrs. It is filed as functional, organism-based. The procedure, abridged:
(§1)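 K1 erythrocytic stages were cultured in hypoxanthine-free RPMI 1640 with Albumax, A+ RBC at 2.5% hematocrit and 0.3% parasitemia. DMSO stocks were 10 mg/ml; seven twofold dilutions covered 5 to 0.156 μg/ml. Plates were held at 37°C in 4% CO2/3% O2/93% N2 for 48 h, then 0.5 μCi [3H]hypoxanthine was added for 24 h and scintillation counted. IC50 from sigmoidal curves. SI = L-6 CC50/IC50.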

In data set [2] the test system is Leishmania donovani. Nature of the data set: Antileishmanial activity against Leishmania donovani MHOM/ET/67/L82 amastigote after 72 hrs. The following applies: MHOM/ET/67/L82, 72 h. It counts as functional, organism-based. The procedure, abridged:
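Axenic amastigotes were grown at 37°C under 5% CO2 in SM medium, pH 5.4, with 10% heat-inactivated FBS. 10^5 per well were exposed 72 h to serial dilutions (30 to 0.041 μg/ml). Alamar Blue was added for 2 h, then fluorescence read at ex 536/em 588 nm as % of control. IC50 came from sigmoidal curves. Duplicates, repeated at least once.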

Data set [3] is described as follows: Cytotoxicity against rat L6 cells after 72 hrs by microplate alamar blue assay. It is filed as cell-based. The method, boiled down:
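Rat skeletal myoblast L-6 cells, 4 × 10^4/well in RPMI 1640 with L-glutamine and 10% FBS, were given seven threefold dilutions (90 to 0.123 μg/ml) for 72 h. Alamar Blue was added for 2 h and fluorescence read at ex 536/em 588 nm. Tested in duplicate, assay repeated at least once.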
(Alamar Blue is a resazurin reagent that responds to reducing activity.)

Data set [4] concerns Trypanosoma cruzi. Nature of the data set: Antitrypanosomal activity against Trypanosoma cruzi Tulahuen C2C4 trypomastigote after 48 hrs. The following applies: Tulahuen C2C4, 48 h. It counts as functional, organism-based. The procedure, abridged:
(§2)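 T. cruzi Tulahuen C2C4 (LacZ) trypomastigotes, 5,000/well, were added to rat L-6 myoblasts seeded 24 h earlier in RPMI 1640 with 10% FBS. After 48 h the medium was replaced with seven threefold drug dilutions (90 to 0.123 μg/ml) and incubated 96 h. CPRG-Nonidet was added and read at 540 nm after 2–6 h to give IC50. Duplicates, assay repeated at least once. SI = L-6 CC50/parasite IC50.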

Data set [5] can be described thus: Selectivity index, CC50 for rat L-6 cells to IC50 for erythrocytic stage of chloroquine - and pyrimethamine-resistant Plasmodium falciparum K1. It counts as functional. The method, boiled down: as §1
Data set [6] is described as follows: Selectivity index, CC50 for rat L-6 cells to IC50 for Trypanosoma brucei rhodesiense ST1B900 trypomastigote […]. It is filed as functional. The procedure, abridged: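 Bloodstream-form STIB900, 10^4/well in supplemented MEM with 15% heat-inactivated horse serum, were exposed to seven threefold dilutions (90 to 0.123 μg/ml) for 72 h at 37°C, 5% CO2. Alamar Blue was added for 2–4 h, then fluorescence read at ex 536/em 588 nm. SI = L-6 CC50/IC50. Duplicates, repeated at least once.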

Data set [7] is described as follows: Selectivity index, CC50 for rat L-6 cells to IC50 for Trypanosoma cruzi Tulahuen C2C4 trypomastigote. It counts as functional. The method, boiled down: as §2
In data set [8] the test system is Trypanosoma brucei rhodesiense. The data set can be described thus: Antitrypanosomal activity against Trypanosoma brucei rhodesiense ST1B900 trypomastigote infected in NMR1 mouse assessed as survival of mouse at 50 mg/kg, ip administered on day 3 post infection for 4 days. It is filed as functional, organism-based. Further details: dose 50 mg/kg.

pIC50: −log10 of the molar value. Calls of active or inactive are those of the source. No cut-off for these calls is given here.

`CCC(=O)N(CCN/C(=N/C(=O)OC(C)(C)C)NC(=O)OC(C)(C)C)C1CCN(CCc2ccccc2)CC1`: the negative logarithm of the IC50 (pIC50) (commonly the IC50 on a negative log10 scale, so that one unit is a factor of ten) in data set [1] was 5.73; in data set [2] it was 4.72; in data set [4] it was 4.43. Moreover, half-maximal cytotoxicity in data set [3] (CC50 at 72 h) was put at 35.6 µM.
The like results for `CCC(=O)N(CCCN/C(=N/C(=O)OC(C)(C)C)NC(=O)OC(C)(C)C)C1CCN(CCc2ccccc2)CC1` were, in that order, 5.87, 4.51, less than 4.28 and 80.7 µM.
Turning to `N=C(N)NCCCCCCNC(=N)N.O=S(=O)(O)O`, in data set [1], the pIC50 was 6.35. The CC50 (usually the concentration giving 50% cytotoxicity) at 72 h in data set [3] was greater than 302 µM. Further, the “Selectivity Index” value in data set [5] is reported as greater than 679.
Turning to `CCC(=O)N(CCCCCCCCN/C(=N/C(=O)OC(C)(C)C)NC(=O)OC(C)(C)C)C1CCN(CCc2ccccc2)CC1`, the pIC50 in data set [1] was 6.22; in data set [2], 4.83; in data set [4], 4.91. Also, in data set [3], the CC50 at 72 h was determined as 21.5 µM. Besides, in data set [5], the “Selectivity Index” value stood at 35.
As for `O=[N+]([O-])c1cccc(NC2CCN(CCc3ccccc3)CC2)c1`, the pIC50 is 4.98 in data set [1], 4.63 in data set [2] and 4.34 in data set [4]. The compound also registered a CC50 at 72 h in data set [3] of 257 µM.
`CCC(=O)N(CCCCCCN/C(=N/C(=O)OC(C)(C)C)NC(=O)OC(C)(C)C)C1CCN(CCc2ccccc2)CC1`: the negative logarithm of the IC50 (pIC50) in data set [1] is 6.07; in data set [2], 4.88; in data set [4], 4.64. In addition, the cytotoxic concentration (CC50) at 72 h in data set [3] was 24.9 µM. Also, the “Selectivity Index” value in data set [5] was 29.
Regarding `CCCCCCCCCCCCCNC(=N)N.O=S(=O)(O)O` [AMINO(TRIDECYLAMINO)METHANIMINIUM HYDROGENSULFATE], the pIC50 in data set [1] was 5.10. The compound also registered a CC50 at 72 h in data set [3] of 19.6 µM. The “Selectivity Index” value in data set [5] is reported as 2.4.
For the compound `CCCCCCCCCCCCCCCCOP(=O)([O-])OCC[N+](C)(C)C` [MILTEFOSINE], in data set [2], the negative-log IC50 (pIC50) is 6.69.
For `CC(C)(C)OC(=O)NCc1cccc(CNC2CCN(CCc3ccccc3)CC2)c1`, the values for the pIC50 in data set [1], in data set [2] and in data set [4] were 5.78, 4.11 and 4.76, respectively. Also, in data set [6], the “Selectivity Index” value was found to be 219. Further, in data set [3], the cytotoxic concentration (CC50) at 72 h came out at 111 µM.
As to `CC(C)(C)OC(=O)NCCCCCCCCCCCCNC1CCN(CCc2ccccc2)CC1`, the pIC50 was 6.49 in data set [1], 4.75 in data set [2] and 5.50 in data set [4]. For the same compound, the entries for the “Selectivity Index” value in data set [6], in data set [7] and in data set [5] were 52, less than 3 and 25, respectively. The compound also displayed a cytotoxic concentration (CC50) at 72 h in data set [3] of 8.2 µM.
Take `CC(C)(C)OC(=O)NCCCCCCCNC1CCN(CCc2ccccc2)CC1`: the negative logarithm of the IC50 (pIC50) in data set [1] was 6.11; in data set [2], less than 4.14; in data set [4], 4.92. Besides, the “Selectivity Index” value in data set [6] is listed as 41; in data set [5], 42. In addition, the 50% cytotoxic concentration (CC50) at 72 h in data set [3] worked out at 32.9 µM.
`CC(C)(C)OC(=O)NCCCCCCCCNC1CCN(CCc2ccccc2)CC1`: the results for the negative-log IC50 (pIC50) in data set [1], in data set [2] and in data set [4] were 6.21, less than 4.16 and 5.24, respectively. Moreover, the “Selectivity Index” value is reported as 130 in data set [6], less than 3 in data set [7] and 25 in data set [5]. In data set [3], this compound showed a cytotoxic concentration (CC50) at 72 h of 15.5 µM. Besides, in data set [8], the outcome was inactive.
As to `CC(C)(C)OC(=O)NCCCCCCNC1CCN(CCc2ccccc2)CC1`, the pIC50 in data set [1] is 6.05; in data set [2], less than 4.13; in data set [4], 4.54. Further, the “Selectivity Index” value in data set [6] is given as 36; in data set [5], 43. Besides, in data set [3], it took 39.3 µM to reach half-maximal cytotoxicity (CC50 at 72 h).
Regarding `CC(C)(C)OC(=O)NCCCNC1CCN(CCc2ccccc2)CC1`, the figures for the pIC50 in data set [1], in data set [2] and in data set [4] were 5.68, 4.16 and 4.26, respectively. For the same compound, the CC50 at 72 h in data set [3] was found to be 129 µM.
With `CC(C)(C)OC(=O)NCCCCCCCCCNC1CCN(CCc2ccccc2)CC1`, the pIC50 in data set [1] is 6.44; in data set [2], less than 4.17; in data set [4], 5.43. Moreover, the “Selectivity Index” value in data set [6] is given as 48; in data set [7], less than 3; in data set [5], 16. The same compound displayed a CC50 at 72 h in data set [3] of 6.05 µM.
Consider `CC(C)(C)OC(=O)NCCNC1CCN(CCc2ccccc2)CC1`, for which the negative logarithm of the IC50 (pIC50) in data set [1] was 5.69; in data set [2], 4.09; in data set [4], 4.26. Further, in data set [3], half-maximal cytotoxicity (CC50 at 72 h) was put at 174 µM.
As for `CCC(=O)N(CCCCCCCCCCCCN/C(=N/C(=O)OC(C)(C)C)NC(=O)OC(C)(C)C)C1CCN(CCc2ccccc2)CC1`, the negative logarithm of the IC50 (pIC50) in data set [1] is 6.39; in data set [2], 5.24; in data set [4], 5.28. Moreover, the “Selectivity Index” value was less than 3 in data set [7] and 18 in data set [5]. This compound gave a CC50 at 72 h in data set [3] of 7.54 µM.
`CC(C)(C)OC(=O)NCCCCNC1CCN(CCc2ccccc2)CC1`: the negative-log IC50 (pIC50) in data set [1] was 5.89; in data set [2], less than 4.10; in data set [4], 4.25. Further, the CC50 at 72 h in data set [3] is 155 µM.
`N=C(N)NCCCCCCCCNC(=N)N.O=S(=O)(O)O`: in data set [1], the pIC50 is 6.97. This compound also had a CC50 at 72 h in data set [3] greater than 276 µM. Further, the “Selectivity Index” value in data set [5] is recorded as greater than 2608.
With `CC(C)(C)OC(=O)NCCCCCNC1CCN(CCc2ccccc2)CC1`, the negative logarithm of the IC50 (pIC50) in data set [1] was 5.82; in data set [2], less than 4.11; in data set [4], 4.16. Besides, in data set [3], the midpoint of cytotoxicity, the CC50 at 72 h, lay at 95.6 µM.
As to `CCC(=O)N(CCCCCCCCCCCCNC(=O)OC(C)(C)C)C1CCN(CCc2ccccc2)CC1`, the pIC50 was 5.88 in data set [1], 5.21 in data set [2] and 5.09 in data set [4]. Further, the “Selectivity Index” value in data set [7] is on record as less than 3. In addition, the half-maximal cytotoxic concentration (CC50) at 72 h in data set [3] came to 13.8 µM.
For the compound `CCC(=O)N(CCCCCCCCCNC(=O)OC(C)(C)C)C1CCN(CCc2ccccc2)CC1`, the pIC50 in data set [1] is 5.84; in data set [2], 4.46; in data set [4] it was 4.93. The compound also registered a CC50 at 72 h in data set [3] of 16 µM.
For `N=C(N)NCCCCCCCCCNC(=N)N.O=S(=O)(O)O`, the pIC50 in data set [1] is 7.08. The compound also displayed a 50% cytotoxic concentration (CC50) at 72 h in data set [3] greater than 265 µM. The “Selectivity Index” value in data set [5] is recorded as greater than 3162.
